Data from ChEMBL document CHEMBL5724801, “EUbOPEN Chemogenomics Library - Multiplex” (2024).
Where “and” joins values, the source holds several entries; their conditions need not be identical. Equal entries are not always repeated.

Test system: HEK-293T
Assay: Multiplex assay against HEK293T
Type: toxicity, cell-based
Settings: human
Summary of the method: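 Compound was added to live cells that had been stained at seeding with Hoechst33342, BioTracker Green Microtubule Cytoskeleton Dye, MitoTracker Red and Annexin V Alexa Fluor 680, and imaging followed on a CQ1 microscope at 37°C and 5% CO2. CellPathfinder machine-learning gating divided cells into Hoechst high-intensity objects or normal cells, normal cells into healthy, pyknosed or fragmented nuclei, and pyknosed cells into mitotic or apoptotic. Tubulin, mitochondrial-mass and membrane-permeability phenotypes are per cents of healthy-nucleus cells.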

[1] = 12 h, 1 µM, compound concentration 1 uM
[2] = 12 h, 10 µM, compound concentration 10 uM
[3] = 24 h, 1 µM, compound concentration 1 uM
[4] = 24 h, 10 µM, compound concentration 10 uM
[5] = 48 h, 1 µM, compound concentration 1 uM
[6] = 48 h, 10 µM, compound concentration 10 uM

## CC(C)CNc1nc(N2CCN(CC3CCCOC3)CC2)ncc1C(=O)NCc1ccccc1 (stereo not drawn)
[1]
  Population Apoptotic (%): 11.7% and 11.21%
  Population Fragmented Nuclei (%): 1.89% and 4.9%
  Population Hoechst High Intensity Objects (%): 0.31% and 0%
  Population Membrane Permeable-Phenotype (%): 0%
  Population Mitotic Cells (%): 88.3% and 88.79%
  Population Normal (%): 99.69% and 100%
  Population Pyknosed Nuclei (%): 53.94% and 81.12%
  Population Tubulin-Different-Phenotype (%): 13.57% and 25%
  Total Cell Count: 318 and 143
[2]
  Population Apoptotic (%): 30.6% and 27.73%
  Population Fragmented Nuclei (%): 4.29% and 5.11%
  Population Hoechst High Intensity Objects (%): 1.06% and 0%
  Population Membrane Permeable-Phenotype (%): 0%
  Population Mitochondria Different-Phenotype (%): 23.53% and 63.64%
  Population Mitotic Cells (%): 69.4% and 72.27%
  Population Normal (%): 98.94% and 100%
  Population Pyknosed Nuclei (%): 65.36% and 86.86%
  Population Tubulin-Different-Phenotype (%): 85.88% and 81.82%
  Total Cell Count: 283 and 137
[3]
  Population Apoptotic (%): 21.51% and 22.81%
  Population Fragmented Nuclei (%): 1.41% and 5.26%
  Population Hoechst High Intensity Objects (%): 0.2% and 0%
  Population Membrane Permeable-Phenotype (%): 1.89% and 0%
  Population Mitochondria Different-Phenotype (%): 30.6% and 36.67%
  Population Mitotic Cells (%): 78.49% and 77.19%
  Population Normal (%): 99.8% and 100%
  Population Pyknosed Nuclei (%): 34.68% and 75%
  Population Tubulin-Different-Phenotype (%): 28.71% and 13.33%
[4]
  Population Apoptotic (%): 59.41% and 71.68%
  Population Fragmented Nuclei (%): 4.91% and 5.67%
  Population Hoechst High Intensity Objects (%): 0.61% and 0%
  Population Membrane Permeable-Phenotype (%): 0%
  Population Mitochondria Different-Phenotype (%): 72.86% and 75%
  Population Mitotic Cells (%): 40.59% and 28.32%
  Population Normal (%): 99.39% and 100%
  Population Pyknosed Nuclei (%): 52.15% and 80.14%
  Population Tubulin-Different-Phenotype (%): 90.71% and 75%
  Total Cell Count: 328 and 141
[5]
  Population Apoptotic (%): 7.95% and 20.65%
  Population Fragmented Nuclei (%): 1.03% and 6.84%
  Population Healthy Nuclei (%): 83.45% and 44.74%
  Population Hoechst High Intensity Objects (%): 0%
  Population Membrane Permeable-Phenotype (%): 2.71% and 1.18%
  Population Mitochondria Different-Phenotype (%): 49.88% and 61.18%
  Population Mitotic Cells (%): 92.05% and 79.35%
  Population Normal (%): 100%
[6]
  Population Apoptotic (%): 64.8% and 78.16%
  Population Fragmented Nuclei (%): 2.93% and 2.01%
  Population Healthy Nuclei (%): 60.41% and 39.6%
  Population Hoechst High Intensity Objects (%): 0.87% and 1.32%
  Population Membrane Permeable-Phenotype (%): 0.97% and 3.39%
  Population Mitochondria Different-Phenotype (%): 96.6% and 88.14%
  Population Mitotic Cells (%): 35.2% and 21.84%
  Population Normal (%): 99.13% and 98.68%
  Population Pyknosed Nuclei (%): 36.66% and 58.39%
  Population Tubulin-Different-Phenotype (%): 73.3% and 91.53%
  Total Cell Count: 344 and 151

## CN1CCN(c2nc3cc(C(F)(F)F)ccc3n3cccc23)CC1.O=C(O)/C=C\C(=O)O.O=C(O)/C=C\C(=O)O
[1]
  Population Apoptotic (%): 37% and 53%
  Population Fragmented Nuclei (%): 5% and 8%
  Population Healthy Nuclei (%): 80% and 77%
  Population Hoechst High Intensity Objects (%): 10% and 5%
  Population Membrane Permeable-Phenotype (%): 0%
  Population Mitochondria Different-Phenotype (%): 48% and 76%
  Population Mitotic Cells (%): 62% and 46%
  Population Normal (%): 89% and 94%
  Population Pyknosed Nuclei (%): 13% and 14%
  Population Tubulin-Different-Phenotype (%): 33% and 35%
  Total Cell Count: 438 and 332
[2]
  Population Apoptotic (%): 68% and 64%
  Population Fragmented Nuclei (%): 7% and 5%
  Population Healthy Nuclei (%): 76%
  Population Hoechst High Intensity Objects (%): 14% and 9%
  Population Membrane Permeable-Phenotype (%): 0%
  Population Mitochondria Different-Phenotype (%): 73% and 89%
  Population Mitotic Cells (%): 31% and 35%
  Population Normal (%): 85% and 90%
  Population Pyknosed Nuclei (%): 15% and 18%
  Population Tubulin-Different-Phenotype (%): 64% and 66%
  Total Cell Count: 396 and 286
[3]
  Population Apoptotic (%): 33% and 54%
  Population Fragmented Nuclei (%): 9% and 6%
  Population Healthy Nuclei (%): 81% and 83%
  Population Hoechst High Intensity Objects (%): 6%
  Population Membrane Permeable-Phenotype (%): 1% and 0%
  Population Mitochondria Different-Phenotype (%): 30% and 50%
  Population Mitotic Cells (%): 66% and 45%
  Population Normal (%): 93%
  Population Pyknosed Nuclei (%): 9% and 10%
  Population Tubulin-Different-Phenotype (%): 24% and 25%
  Total Cell Count: 557 and 390
[4]
  Population Apoptotic (%): 41% and 63%
  Population Fragmented Nuclei (%): 8% and 10%
  Population Healthy Nuclei (%): 77% and 78%
  Population Hoechst High Intensity Objects (%): 9% and 7%
  Population Membrane Permeable-Phenotype (%): 0%
  Population Mitochondria Different-Phenotype (%): 65% and 79%
  Population Mitotic Cells (%): 58% and 36%
  Population Normal (%): 90% and 92%
  Population Pyknosed Nuclei (%): 13% and 10%
  Population Tubulin-Different-Phenotype (%): 62% and 58%
  Total Cell Count: 490 and 378
[5]
  Population Apoptotic (%): 20% and 37%
  Population Fragmented Nuclei (%): 13%
  Population Healthy Nuclei (%): 78% and 79%
  Population Hoechst High Intensity Objects (%): 3% and 5%
  Population Membrane Permeable-Phenotype (%): 2% and 0%
  Population Mitochondria Different-Phenotype (%): 17% and 42%
  Population Mitotic Cells (%): 79% and 62%
  Population Normal (%): 96% and 94%
  Population Pyknosed Nuclei (%): 7%
  Population Tubulin-Different-Phenotype (%): 17% and 21%
  Total Cell Count: 915 and 535
[6]
  Population Apoptotic (%): 50% and 52%
  Population Fragmented Nuclei (%): 15% and 11%
  Population Healthy Nuclei (%): 75% and 77%
  Population Hoechst High Intensity Objects (%): 10% and 12%
  Population Membrane Permeable-Phenotype (%): 2% and 0%
  Population Mitochondria Different-Phenotype (%): 41% and 65%
  Population Mitotic Cells (%): 50% and 47%
  Population Normal (%): 89% and 87%
  Population Pyknosed Nuclei (%): 8% and 10%
  Population Tubulin-Different-Phenotype (%): 44% and 56%
  Total Cell Count: 672 and 472
